Measurements from article PMC10132129 (RSC Advances, 2023).
Where a name gives a salt, the structure may show the parent alone. Marks after values point to notes of the source that are not given here. One block for each compound: values may come before it.

Experiments:
[1] = tested on: streptozotocin-induced diabetic male rats; assay: Copulatory; type: in vivo, albino rats; settings: 5 mg kg^−1 b.w; day 63
How it was run: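 STZ-diabetic males dosed orally for 9 weeks; tested on day 63. Females were ovariectomized and primed sc with 3-benzoyloxy-17b-estrol 48 h before and progesterone 500 μg 4 h before testing. Males adapted 10 min under dim red light, then paired 1:1. Mount, intromission and ejaculation latencies/frequencies and post-ejaculatory interval recorded; n = 6.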

[2] = tested on: streptozotocin-induced diabetic male rats; assay: Histopathological examination of testes; type: in vivo, albino rats; settings: 9 weeks
How it was run: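 Testes from 9-week-dosed diabetic rats fixed in 10% formalin, paraffin-embedded, cut at 5 μm and H&E-stained; examined at ×400. Tubule diameter and epithelial height measured on 20 near-circular seminiferous tubule cross-sections from three slides (lower, middle, upper testis). n = 6; mean ± SD.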

[3] = tested on: streptozotocin-induced diabetic male rats; assay: Body weight and relative reproductive organ weight in diabetic rats; type: in vivo, albino rats; settings: 5 mg kg^−1 b.w
How it was run: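 Male albino rats (190–200 g), fasted overnight, given STZ 55 mg kg−1 ip with 5% glucose to drink; FPG >250 mg dL−1 at 72 h defined diabetes. Body weight recorded weeks 0, 5, 9. Organs weighed post-mortem; relative weight = organ/body weight × 100.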

human PDE5A = human PDE5A (Homo sapiens, UniProt O76074); assay: In vitro PDE5 inhibitory activity; type: biochemical; settings: read-out: % Inhibition of PDE5
[4] = tested on: streptozotocin-induced diabetic male rats; assay: Epididymal sperm characteristics; type: in vivo, albino rats; settings: 5 mg kg^−1 b.w, 9 weeks
How it was run: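 After 9 weeks' oral dosing of STZ-diabetic rats, cauda epididymal semen was diluted with normal saline in a red-cell pipette (0.5 to 101 mark). Count in Neubauer chamber at ×40, expressed as million cells per mL. Viability by eosin–nigrosin mixed 1:1 for 5 min, ~200 cells scored; unstained cells counted as live. Smears air-dried for morphology; n = 6.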

[5] = tested on: streptozotocin-induced diabetic male rats; assay: Serum biochemical estimation in diabetic rats; type: in vivo, albino rats; settings: for Fasting plasma glucose / Fasting plasma glucose % reduced / Serum insulin / Serum insulin % increased: 5 mg kg^−1 b.w
How it was run: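 STZ-diabetic male rats (55 mg kg−1 ip; FPG >250 mg dL−1) dosed orally 9 weeks in 0.5% Na-CMC; n = 6. Fasting retro-orbital blood taken under diethyl ether at weeks 0, 5, 9; serum spun 3500 rpm, 15 min. FPG by glucometer; ALT, AST, ALP, creatinine by commercial kits. Mean ± SD; one-way ANOVA with Tukey test.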

[6] = tested on: streptozotocin-induced diabetic male rats; assay: Mating test; type: in vivo, albino rats; settings: 5 mg kg^−1 b.w
How it was run: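 In week 8, each treated diabetic male was housed 5 days with two virgin females. Daily vaginal smears checked for sperm. Sperm-positive females were kept 10 days, then euthanised (diethyl ether overdose) to count fetuses and corpora lutea. Mating success = females mated / females paired; male fertility = fetuses / corpora lutea.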

[7] = ABTS^+· radical scavenging assay; type: biochemical; settings: read-out: IC50 against ABTS^+· free radical
How it was run: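 Radical-scavenging assay: test compound at 25–100 μg mL−1 mixed with ABTS+· solution and incubated 37 °C, 6 min. Absorbance read at 750 nm against blank. Ascorbic acid was the standard. Triplicate runs; IC50 reported.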

[8] = 9 weeks treatment, vs diabetic control

inhibition at 2.5 µg/mL (human PDE5A): 48.1 ± 1.48%
inhibition at 5 µg/mL (human PDE5A): 67.8 ± 1.21%
inhibition at 7.5 µg/mL (human PDE5A): 84.1 ± 0.86%
inhibition at 10 µg/mL (human PDE5A): 97.3 ± 1.64%
SMILES: CCCc1nn(C)c2c(=O)[nH]c(-c3cc(S(=O)(=O)N4CCN(C)CC4)ccc3OCC)nc12 [Sildenafil citrate]
Ejaculatory latency [1]: 948.83 ± 32.29^a sec
Intromission frequency [1]: 8.20 ± 0.55^by no.
Intromission latency [1]: 805.33 ± 23.84^bx sec
Mount frequency [1]: 578.50 ± 38.01^cy sec
Mount latency [1]: 539.67 ± 27.06^x sec
Post ejaculatory interval [1]: 1311.67 ± 95.19 s
Height of seminiferous epithelium ([2]; 5 mg kg^−1 b.w): 70.60 ± 3.10^z μm
Mean seminiferous tubule diameter ([2]; 5 mg kg^−1 b.w): 217.00 ± 15.14^y μm
Mean Johnson's score ([2]; 5 mg kg^−1 b.w, range 1–10): 9.30 ± 0.48^z
Testicular histology (H&E) ([2]; oral treatment): marked development in the testicular structure
Body weight ([3]; 9 weeks): 179.50 ± 5.05 g
Body weight % changed ([3]; 9 weeks): −10.32 ± 3.18%
Body weight ([3]; 0 week): 200.33 ± 6.68 g
Body weight ([3]; 5 weeks): 170.83 ± 6.79 g
Body weight % changed ([3]; 5 weeks): −14.69 ± 3.27%
Detached head from sperm [4]: 9.67 ± 2.73^z %
Sperm abnormalities [4]: 9.83 ± 0.75^ay %
Sperm count [4]: 56.69 ± 1.37 million cells per mL
Sperm count % reduced [4]: 24.24 ± 3.66%
Sperm motility [4]: 68.67 ± 3.14^by %
Sperm viability [4]: 68.17 ± 2.56^cz %
Fasting plasma glucose ([5]; 9 weeks): 190.67 ± 5.79 mg/dL
Fasting plasma glucose % reduced ([5]; 9 weeks): 45.28 ± 2.37%
Serum insulin ([5]; 9 weeks): 6.82 ± 0.14 mIU L^−1
Serum insulin % increased ([5]; 9 weeks): 99.58 ± 9.18%
Fasting plasma glucose ([5]; 0 week): 348.67 ± 6.80^c mg dL^−1
Serum insulin ([5]; 0 week): 3.43 ± 021^c mIU L^−1
Fasting plasma glucose ([5]; 5 weeks): 219.17 ± 5.38 mg/dL
Fasting plasma glucose % reduced ([5]; 5 weeks): 37.12 ± 2.15%
Serum insulin ([5]; 5 weeks): 6.00 ± 0.29 mIU L^−1
Serum insulin % increased ([5]; 5 weeks): 75.37 ± 3.54%
Creatinine (Cr) level [5, 8]: remarkable reduction
Total bilirubin (TBIL) level [5, 8]: remarkable reduction
Total protein (TP) level [5, 8]: significant recovery
Urea (U) level [5, 8]: remarkable reduction
Male fertility [6]: 83.85 ± 3.98^z %
Mating success [6]: 83.34%
No. of corpora lutea/rat [6]: 12.40 ± 0.52
No. of fetuses/rat [6]: 10.40 ± 0.70^z
No. of females mated ([6]; of 12 females paired): 10
No. of females pregnant ([6]; of 12 females paired): 10

IC50 [7]: 169 ± 12.9 µM
SMILES: O=C1O[C@H]([C@@H](O)CO)C(O)=C1O [ascorbic acid]
